Measured values reported in ChEMBL document CHEMBL1158529, “Synthesis and biological evaluation of novel C5 halogen-functionalized S-DABO as potent HIV-1 non-nucleoside reverse transcriptase inhibitors” (Bioorg Med Chem, 2010).
The source made the active and inactive calls. No cut-off for these calls is given here.

Each compound was assayed against Human immunodeficiency virus type 1 reverse transcriptase (Human immunodeficiency virus 1) (UniProt Q72547) (assay: Ratio of compound IC50 to 5a3 IC50 for HIV1 reverse transcriptase).

Ratio IC50	Structure (SMILES)
45	O=c1cc(Cc2ccccc2)nc(SCCCc2ccccc2)[nH]1

The compounds below were run against Human immunodeficiency virus type 1 reverse transcriptase (Human immunodeficiency virus 1) (UniProt Q72547) (assay: Inhibition of HIV1 reverse transcriptase up to 100 uM by ELISA).
Procedure, shortened: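 RT assay on a poly(rA)/oligo(dT)15 homopolymer template with HIV antigen-detection ELISA read-out. Compounds were tested for loss of RT activity at concentrations up to 100 µM. Values are means of three separate experiments, with triplicate variation under 15%.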

inhibition	Structure (SMILES)
inactive	O=c1cc(Cc2ccccc2)nc(SCc2ccc3ccccc3c2)[nH]1
inactive	C=CCSc1nc(Cc2ccccc2)c(C)c(=O)[nH]1
inactive	CC(C)(C)c1ccc(CSc2nc(Cc3ccccc3)cc(=O)[nH]2)cc1
inactive	O=c1cc(Cc2ccccc2)nc(SCc2ccccc2)[nH]1
inactive	Cc1c(Cc2ccccc2)nc(SCc2ccccc2)[nH]c1=O
inactive	Cc1c(Cc2ccccc2)nc(SCc2ccc(C(C)(C)C)cc2)[nH]c1=O
inactive	Cc1cccc(CSc2nc(Cc3ccccc3)c(C)c(=O)[nH]2)c1
inactive	Cc1c(Cc2ccccc2)nc(SCc2ccc3ccccc3c2)[nH]c1=O

What follows are compounds tested against Human immunodeficiency virus type 1 reverse transcriptase (Human immunodeficiency virus 1, UniProt Q72547) (assay: Inhibition of HIV1 reverse transcriptase by ELISA).
Procedure, shortened: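 HIV-1 reverse transcriptase activity measured with a poly(rA)/oligo(dT)15 homopolymer template and read by HIV antigen-detection ELISA.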

IC50 [µM]	Structure (SMILES)
5.62	CC(C)(C)c1ccc(CSc2nc(Cc3ccccc3)c(I)c(=O)[nH]2)cc1
12.1	O=c1cc(Cc2ccccc2)nc(SCOCc2ccccc2)[nH]1
90.8	COc1cccc(CSc2nc(Cc3ccccc3)cc(=O)[nH]2)c1
8.29	COc1cccc(CSc2nc(Cc3ccccc3)c(I)c(=O)[nH]2)c1
19	Cc1c(Cc2ccccc2)nc(SCOCc2ccccc2)[nH]c1=O
8.17	O=c1cc(Cc2ccccc2)nc(SCCCc2ccccc2)[nH]1
> 100	CC(Sc1nc(Cc2ccccc2)cc(=O)[nH]1)c1ccccc1 (centres undefined)
3.03	Cc1cccc(CSc2nc(Cc3ccccc3)c(I)c(=O)[nH]2)c1
91.1	Cc1cccc(CSc2nc(Cc3ccccc3)cc(=O)[nH]2)c1
> 100	Cc1ccccc1CSc1nc(Cc2ccccc2)c(C)c(=O)[nH]1
> 100	CCOCSc1nc(Cc2ccccc2)cc(=O)[nH]1
59.6	Cc1c(Cc2ccccc2)nc(SCCc2ccccc2)[nH]c1=O
13.9	O=c1[nH]c(SCCc2ccccc2)nc(Cc2ccccc2)c1Br
12.3	O=c1[nH]c(SCc2ccc3ccccc3c2)nc(Cc2ccccc2)c1Br
26.7	Cc1cccc(CSc2nc(Cc3ccccc3)c(Br)c(=O)[nH]2)c1

More lines, now with the values behind:

Structure (SMILES)	IC50 [µM]
Cc1ccccc1CSc1nc(Cc2ccccc2)c(I)c(=O)[nH]1	4.16
C=CCSc1nc(Cc2ccccc2)cc(=O)[nH]1	> 100
O=c1[nH]c(SCCc2ccccc2)nc(Cc2ccccc2)c1I	2.4
O=c1[nH]c(SCc2ccccc2)nc(Cc2ccccc2)c1I	10.1
Cc1c(Cc2ccccc2)nc(SCCCc2ccccc2)[nH]c1=O	2.93
Cc1ccccc1CSc1nc(Cc2ccccc2)cc(=O)[nH]1	47.7
COc1cccc(CSc2nc(Cc3ccccc3)c(C)c(=O)[nH]2)c1	48.7
Cc1c(Cc2ccccc2)nc(SC(C)c2ccccc2)[nH]c1=O (centres undefined)	> 100
CCOCn1c(Cc2ccccc2)c(C(C)C)c(=O)[nH]c1=O [EMIVIRINE]	0.15
CCOCSc1nc(Cc2ccccc2)c(C)c(=O)[nH]1	51.7
O=c1cc(Cc2ccccc2)nc(SCCc2ccccc2)[nH]1	17.4
Cc1ccccc1CSc1nc(Cc2ccccc2)c(Br)c(=O)[nH]1	24.9
O=c1[nH]c(SCCCc2ccccc2)nc(Cc2ccccc2)c1I	0.18
O=c1[nH]c(SCc2ccc3ccccc3c2)nc(Cc2ccccc2)c1I	2.04

The compounds below were run against Human immunodeficiency virus type 1 reverse transcriptase (Human immunodeficiency virus 1) (UniProt Q72547) (assay: Ratio of nevirapine IC50 to compound IC50 for HIV1 reverse transcriptase).

Ratio IC50	Structure (SMILES)
23	O=c1[nH]c(SCCCc2ccccc2)nc(Cc2ccccc2)c1I
